# Laboratory results: ChEMBL document CHEMBL2086276, “Synthesis and evaluation of mutual prodrugs of ibuprofen with menthol, thymol and eugenol” (Eur J Med Chem, 2012)
# How the values were obtained:
# Rattus norvegicus [1] = assay: Antiinflammatory activity in Wistar rat model assessed as inhibition of carrageenan-induced paw edema at 20 mg/kg, po administered 30 mins prior to carrageenan challenge measured after 2 hrs; assay type: functional
# Rattus norvegicus [2] = assay: Antiinflammatory activity in Wistar rat model assessed as inhibition of carrageenan-induced paw edema at 20 mg/kg, po administered 30 mins prior to carrageenan challenge measured after 5 hrs; assay type: functional
# Rattus norvegicus [3] = assay: Antiinflammatory activity in Wistar rat model assessed as inhibition of carrageenan-induced paw edema at 20 mg/kg, po administered 30 mins prior to carrageenan challenge measured after 3 hrs; assay type: functional
# [4] = Octanol-buffer partition coefficient, log P of the compound by HPLC analysis; assay type: physicochemical
# Method in brief: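 100 mg compound in 10 mL aqueous phase plus 10 mL octanol, shaken 1 h, left 2 h at 25 °C. Each phase quantified by HPLC: C18 column, […], 1.0 mL/min, UV 254 nm. Partition coefficient = organic-phase over aqueous-phase concentration; also computed in silico.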
# Rattus norvegicus [5] = assay: Gastrotoxicity in 24 hrs fasted Wistar rat assessed as ulcer index at 150 mg/kg, po after 6 hrs; assay type: toxicity, organism-based; design: dose 150 mg/kg, route oral; details: in vivo
# Method in brief: (§1)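 Rats fasted 24 h, then dosed orally as suspension in 0.5% acacia, 150 mg/kg ibuprofen or molar equivalent of prodrug; n = 6 per group. Killed 6 h after dosing, food and water then ad libitum. Stomach opened, rinsed with 5 mL saline, inspected under magnifier, ulcers scored by severity; ulcer index is the group mean, ± SEM.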
# Rattus norvegicus [6] = assay: Antiinflammatory activity in Wistar rat model assessed as inhibition of carrageenan-induced paw edema at 20 mg/kg, po administered 30 mins prior to carrageenan challenge measured after 4 hrs; assay type: functional
# Rattus norvegicus [7] = assay: Antiinflammatory activity in Wistar rat model assessed as inhibition of carrageenan-induced paw edema at 20 mg/kg, po administered 30 mins prior to carrageenan challenge measured after 6 hrs; assay type: functional
# Rattus norvegicus [8] = assay: Antiinflammatory activity in Wistar rat model assessed as inhibition of carrageenan-induced paw edema at 20 mg/kg, po administered 30 mins prior to carrageenan challenge measured after 1 hr; assay type: functional
# Rattus norvegicus [9] = assay: Gastrotoxicity in 24 hrs fasted po dosed Wistar rat assessed as ulcer index at dose molecularly equivalent to ibuprofen after 6 hrs; assay type: toxicity, organism-based; details: in vivo; method in brief: as §1
# Rattus norvegicus [10] = assay: Antiinflammatory activity in po dosed Wistar rat assessed as inhibition of carrageenan-induced paw edema at dose molecularly equivalent to ibuprofen administered 30 mins prior to carrageenan challenge measured after 2 hrs; assay type: functional
# Rattus norvegicus [11] = assay: Antiinflammatory activity in po dosed Wistar rat assessed as inhibition of carrageenan-induced paw edema at dose molecularly equivalent to ibuprofen administered 30 mins prior to carrageenan challenge measured after 5 hrs; assay type: functional
# [12] = Half life of the compound in phosphate buffer at pH 7.4; assay type: physicochemical
# Method in brief: (§2)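 Hydrolysis at 37 °C in sealed screw-cap vials in a water bath; pH 1.2 HCl, pH 7.4 phosphate or pH 10.0 NaOH buffer, 20 mM total buffer, ionic strength held at 0.5 M with KCl. Sampled at 15, 30, 60, 120, 240 min; ester and ibuprofen quantified by HPLC. Pseudo-first-order Kobs = 2.303/t·log(a/(a−x)); t1/2 = 0.693/Kobs.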
# [13] = Half life of the compound in NaOH buffer at pH 10 by HPLC analysis; assay type: physicochemical; method in brief: as §2
# [14] = Chemical stability of the compound assessed as hydrolysis in HCl buffer at pH 1.2 by HPLC analysis; assay type: physicochemical; method in brief: as §2
# Rattus norvegicus [15] = assay: Antiinflammatory activity in po dosed Wistar rat assessed as inhibition of carrageenan-induced paw edema at dose molecularly equivalent to ibuprofen administered 30 mins prior to carrageenan challenge measured after 6 hrs; assay type: functional
# Rattus norvegicus [16] = assay: Antiinflammatory activity in po dosed Wistar rat assessed as inhibition of carrageenan-induced paw edema at dose molecularly equivalent to ibuprofen administered 30 mins prior to carrageenan challenge measured after 4 hrs; assay type: functional
# Rattus norvegicus [17] = assay: Antiinflammatory activity in po dosed Wistar rat assessed as inhibition of carrageenan-induced paw edema at dose molecularly equivalent to ibuprofen administered 30 mins prior to carrageenan challenge measured after 1 hr; assay type: functional
# Rattus norvegicus [18] = assay: Antiinflammatory activity in po dosed Wistar rat assessed as inhibition of carrageenan-induced paw edema at dose molecularly equivalent to ibuprofen administered 30 mins prior to carrageenan challenge measured after 3 hrs; assay type: functional
smiles,measurement,setting,value
CC(C)Cc1ccc(C(C)C(=O)O)cc1 (racemic) [IBUPROFEN],inhibition in vivo at 20 mg/kg,Rattus norvegicus [1],22.1%
same,inhibition in vivo at 20 mg/kg,Rattus norvegicus [2],46.8%
same,inhibition in vivo at 20 mg/kg,Rattus norvegicus [3],40.9%
same,logP,[4],3.71
same,UI,Rattus norvegicus [5],2.41
same,inhibition in vivo at 20 mg/kg,Rattus norvegicus [6],44%
same,inhibition in vivo at 20 mg/kg,Rattus norvegicus [7],47.6%
same,inhibition in vivo at 20 mg/kg,Rattus norvegicus [8],18.3%
Cc1ccc(C(C)C)c(OC(=O)C(C)c2ccc(CC(C)C)cc2)c1 (racemic),UI,Rattus norvegicus [9],0.83
same,inhibition (INH),Rattus norvegicus [10],32.52%
same,inhibition (INH),Rattus norvegicus [11],61.5%
same,half-life,[12],5.19 h
same,logP,[4],6.27
same,half-life,[13],2.42 h
same,Stability,[14],Stable
same,inhibition (INH),Rattus norvegicus [15],64.01%
same,inhibition (INH),Rattus norvegicus [16],55.17%
same,inhibition (INH),Rattus norvegicus [17],29.36%
same,inhibition (INH),Rattus norvegicus [18],47.63%
C=CCc1ccc(OC(=O)C(C)c2ccc(CC(C)C)cc2)c(OC)c1 (racemic),UI,Rattus norvegicus [9],1.08
same,inhibition (INH),Rattus norvegicus [10],31.43%
same,inhibition (INH),Rattus norvegicus [11],56.17%
same,half-life,[12],2.84 h
same,logP,[4],5.63
same,half-life,[13],1.34 h
same,Stability,[14],Stable
same,inhibition (INH),Rattus norvegicus [15],60.33%
same,inhibition (INH),Rattus norvegicus [16],55.26%
same,inhibition (INH),Rattus norvegicus [17],27.93%
same,inhibition (INH),Rattus norvegicus [18],48.06%
CC(C)Cc1ccc(C(C)C(=O)OC2CC(C)CCC2C(C)C)cc1 (stereo unspecified),UI,Rattus norvegicus [9],0.91
same,inhibition (INH),Rattus norvegicus [10],34.08%
same,inhibition (INH),Rattus norvegicus [11],64.01%
same,half-life,[12],6.01 h
same,logP,[4],6.69
same,half-life,[13],2.72 h
same,Stability,[14],Stable
same,inhibition (INH),Rattus norvegicus [15],66.84%
same,inhibition (INH),Rattus norvegicus [16],55%
same,inhibition (INH),Rattus norvegicus [17],31.58%
same,inhibition (INH),Rattus norvegicus [18],48.49%
